Experimental data as given in ChEMBL document CHEMBL1671794, “Synthesis and SAR studies on azetidine-containing dipeptides as HCMV inhibitors” (Bioorg Med Chem, 2011).
Calls of active or inactive are those of the source. The calls are words filed in the database; no cut-off is given here.

Tested on: Vaccinia virus
Assay: Antiviral activity against Vaccinia virus infected in HELF assessed as virus-induced cytopathogenicity at 20 to 100 uM after 4 days by microscopy
Format: functional, organism-based
Settings: Orthopoxvirus vaccinia
Method in brief: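 Near-confluent MDCK (influenza) or confluent HEL monolayers were inoculated with 100 CCID50 of virus. After 1-h adsorption, residual virus was removed, and cells were incubated with fivefold serial dilutions of compound. Cytopathicity was scored microscopically once untreated infected controls reached complete CPE. Minimal cytotoxic concentration was read as microscopically visible alteration of cell morphology.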

With `C[C@H](NC(=O)[C@]1(Cc2ccccc2)CCN1C(=O)OCC1c2ccccc2-c2ccccc21)C(N)=O` the Activity was “inactive”.
